Assay results from paper PMC2697266 (Nature, 2009).

How the values were obtained:
[1] = test system: WDR5, RBBP5, and MLL2 on Hoxa9; test: ChIP, WDR5, RBBP5 and MLL2 on Hoxa9; assay type: cell-based, murine; conditions: marrow progenitors 15 days after transduction; qualitative
In short: (§1)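 Mouse Lin- marrow cells were cytokine-stimulated, retrovirally transduced, selected with 1μg/mL puromycin and kept in SCF-only medium. ChIP used 1∼2 million cells for histone marks and 2∼3 million for other factors (p300 antibody 10μg). Equal nonspecific IgG served as antibody control and Chr8Int as negative locus. Triplicate SYBR qPCR gave % of input and fold over IgG.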

[2] = test system: mice transplanted with transduced bone marrow progenitors; test: Murine bone marrow transplantation leukemogenic assay; assay type: in vivo; conditions: 12 mice
In short: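 Lin- marrow from femur and tibia (balb/C or b/6) was prestimulated 2-3 days with SCF, 5ng/mL FLT3 ligand, IL3 and IL6. Cells were infected with MSCV retrovirus encoding 3xFLAG fusion or empty vector. 100,000 cells were injected via tail vein into sublethally irradiated syngeneic mice, 12 per group, and leukemia kinetics were followed.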

p300 on Hoxa9 = test: ChIP, p300 recruitment on Hoxa9; assay type: cell-based, murine; conditions: 15 days after transduction; qualitative
In short: as §1

H3K27ac on Hoxa9 = test: ChIP, Hoxa9-associated H3 acetylation; assay type: cell-based, murine; conditions: marrow progenitors 15 days after transduction, NJL-transduced cells
In short: as §1

H3K4me3 or H3 = test: CoIP in transiently transfected 293 cells; assay type: binding; conditions: qualitative
In short: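 Nuclei underwent limited micrococcal nuclease digestion to release mainly mononucleosomes, and insoluble material was removed by centrifugation. Supernatant was incubated with FLAG- or HA-agarose, or with magnetic beads coupled to anti-H3K4me3 or control antibodies. After extensive washing, precipitated proteins were analysed by immunoblot.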

[3] = test system: Ezh2 or Suz12, H3K27me3 at Hox-A clusters; test: ChIP, polycomb factors and H3K27me3 at Hox-A cluster; assay type: cell-based, murine; conditions: NJL-infected progenitors, qualitative
In short: as §1

B1: NJL: NUP98 amino acids 1-514 fused to amino acids 1489-1690 of JARID1A transcript variant 1 (protein)
chain: MFNKSFGTPFGGGTGGFGTTSTFGQNTGFGTTSGGAFGTSAFGSSNNTGGLFGNSQTKPGGLFGTSSFSQPATSTSTGFGFGTSTGTANTLFGTASTGTSLFSSQNNAFAQNKPTGFGNFGTSTSSGGLFGTTNTTSNPFGSTSGSLFGPSSFTAAPTGTTIKFNPPTGTDTMVKAGVSTNISTKHQCITAMKEYESKSLEELRLEDYQANRKGPQNQVGAGTTTGLFGSSPATSSATGLFSSSTTNSGFAYGQNKTAFGTSTTGFGTNPGGLFGQQNQQTTSLFSKPFGQATTTQNTGFSFGNTSTIGQPSTNTMGLFGVTQASQPGGLFGTATNTSTGTAFGTGTGLFGQTNTGFGAVGSTLFGNNKLTTFGSSTTSAPSFGTTSGGLFGNKPTLTLGTNTNTSNFGFGTNTSGNSIFGSKPAPGTLGTGLGAGFGTALGAGQASLFGNNQPKIGGPLGTGAFGAPGFNTTTATLGFGAPQAPVALTDPNASAAQQAVLQQHINSLTYSPFGMEEKPLKVKGKDSSEKKRKRKLEKVEQLFGEGKQKSKELKKMDKPRKKKLKLGADKSKELNKLAKKLAKEEERKKKKEKAAAAKVELVKESTEKKREKKVLDIPSKYDWSGAEESDDENAVCAAQNCQRPCKDKVDWVQCDGGCDEWFHQVCVGVSPEMAENEDYICINCAKKQGPVSPGPAPPPSFIMSYKLPMEDLKETS
modifications: left off: 3xFLAG, N-terminal, kept
WDR5, RBBP5, and MLL2 on Hoxa9 [1]: high levels | average time to death of AML [2]: 69 days | p300 recruitment on Hoxa9 (p300 on Hoxa9): recruitment of p300 | elevation of H3K27ac on Hoxa9 (H3K27ac on Hoxa9): > 2,000 fold | association with H3K4me3 or H3 (H3K4me3 or H3): associated with H3K4me3 or H3 | restriction of polycomb factors (Ezh2 or Suz12) [3]: restricted within Hoxa11-a13
